Experimental data from ChEMBL document CHEMBL3400092 (2015).
Active and inactive are the calls of the source. The rule behind the calls is not given here.

Legend:
[1] = test system: Epidermal growth factor receptor (Homo sapiens), P00533 [L858R,T790M]; conditions: NCI-H1975, at 10 µM
[2] = test system: CL1-5; assay: Reduction in total wild type EGFR levels in gefinitib-insensitive and 24 hrs serum starved human CL1-5 cells at 10 uM pre-incubated for 1 hr before EGF stimulation for 30 mins by Western blot method; type: functional
Procedure, shortened: (§1)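 Cells in RPMI-1640 with 10% FBS were plated at 1×10^6 per 10-cm dish, cultured overnight, then kept serum-free for 24 h. They were pre-treated with 10 μM compound for 1 h, serum-free, then stimulated with EGF 20 ng/mL (20 min in methods, 30 min in legend). Whole-cell lysates, 40 μg/lane, were run on 10% SDS-PAGE, blotted to PVDF, probed for pan-EGFR and pEGFR (Tyr1068), and detected by ECL.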

[3] = target: Epidermal growth factor receptor (Homo sapiens) (UniProt P00533); conditions: CL1-5, at 10 µM
Epidermal growth factor receptor (Homo sapiens), sequence (P00533 whole entry): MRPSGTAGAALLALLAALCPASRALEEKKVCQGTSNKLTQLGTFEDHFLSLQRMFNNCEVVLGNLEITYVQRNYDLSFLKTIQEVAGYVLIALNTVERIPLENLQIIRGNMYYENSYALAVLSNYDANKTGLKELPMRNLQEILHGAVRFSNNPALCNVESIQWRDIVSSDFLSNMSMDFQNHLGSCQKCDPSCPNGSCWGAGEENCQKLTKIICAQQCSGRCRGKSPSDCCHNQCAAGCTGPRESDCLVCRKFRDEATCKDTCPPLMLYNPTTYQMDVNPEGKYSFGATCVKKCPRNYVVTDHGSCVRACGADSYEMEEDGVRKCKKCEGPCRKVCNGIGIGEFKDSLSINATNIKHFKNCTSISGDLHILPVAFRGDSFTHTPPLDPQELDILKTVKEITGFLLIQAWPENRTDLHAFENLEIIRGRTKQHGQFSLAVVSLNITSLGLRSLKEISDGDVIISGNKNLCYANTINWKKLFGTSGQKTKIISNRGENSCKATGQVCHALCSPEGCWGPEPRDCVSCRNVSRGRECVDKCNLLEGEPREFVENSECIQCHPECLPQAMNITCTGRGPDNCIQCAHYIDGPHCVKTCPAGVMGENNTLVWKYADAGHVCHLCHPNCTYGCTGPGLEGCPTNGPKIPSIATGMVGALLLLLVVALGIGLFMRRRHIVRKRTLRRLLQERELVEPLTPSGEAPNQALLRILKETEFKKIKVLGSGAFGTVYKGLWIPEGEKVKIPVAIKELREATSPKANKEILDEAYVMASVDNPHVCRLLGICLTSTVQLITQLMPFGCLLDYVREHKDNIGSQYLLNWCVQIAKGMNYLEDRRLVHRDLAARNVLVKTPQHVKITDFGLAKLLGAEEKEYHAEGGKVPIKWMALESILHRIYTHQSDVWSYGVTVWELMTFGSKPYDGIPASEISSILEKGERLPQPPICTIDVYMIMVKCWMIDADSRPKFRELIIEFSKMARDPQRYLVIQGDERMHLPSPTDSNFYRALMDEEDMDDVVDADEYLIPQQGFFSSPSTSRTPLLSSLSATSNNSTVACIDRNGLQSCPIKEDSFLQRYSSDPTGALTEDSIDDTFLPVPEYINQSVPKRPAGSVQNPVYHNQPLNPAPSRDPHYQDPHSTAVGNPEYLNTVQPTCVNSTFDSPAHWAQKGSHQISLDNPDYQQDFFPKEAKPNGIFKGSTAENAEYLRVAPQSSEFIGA

[4] = test system: NCI-H1975; assay: Reduction in total EGFR L858R and T790M mutant levels in gefinitib-resistant and 24 hrs serum starved human NCI-H1975 cells at 10 uM pre-incubated for 1 hr before EGF stimulation for 30 mins by Western blot method; type: functional, cell-based
Procedure, shortened: as §1

[5] = test system: IEC-18; assay: (§2) Cytoprotective activity against 40 uM gefitinib-induced cytotoxicity in rat IEC-18 cells assessed as restoration of cell viability at 5 uM incubated for 24 hrs by MTT assay; type: functional
Procedure, shortened: (§3)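 IEC-18 rat intestinal epithelial cells, kept in DMEM with 10% FBS, were seeded at 5×10^3 cells/well and co-treated with compound and gefitinib for 24 h. Stocks were in DMSO, with final DMSO below 0.1%. MTT (0.5 mg/mL) was added for 1.5 h, then DMSO, and absorbance was read at 570 nm. Viability was expressed as proliferative index (%) relative to untreated cells (100%). Triplicate; Student t-test.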

[6] = as §2; type: functional
Procedure, shortened: as §3

Epidermal growth factor receptor (Homo sapiens), P00533 [L858R,T790M], sequence (P00533 whole entry T790M/L858R, looked up): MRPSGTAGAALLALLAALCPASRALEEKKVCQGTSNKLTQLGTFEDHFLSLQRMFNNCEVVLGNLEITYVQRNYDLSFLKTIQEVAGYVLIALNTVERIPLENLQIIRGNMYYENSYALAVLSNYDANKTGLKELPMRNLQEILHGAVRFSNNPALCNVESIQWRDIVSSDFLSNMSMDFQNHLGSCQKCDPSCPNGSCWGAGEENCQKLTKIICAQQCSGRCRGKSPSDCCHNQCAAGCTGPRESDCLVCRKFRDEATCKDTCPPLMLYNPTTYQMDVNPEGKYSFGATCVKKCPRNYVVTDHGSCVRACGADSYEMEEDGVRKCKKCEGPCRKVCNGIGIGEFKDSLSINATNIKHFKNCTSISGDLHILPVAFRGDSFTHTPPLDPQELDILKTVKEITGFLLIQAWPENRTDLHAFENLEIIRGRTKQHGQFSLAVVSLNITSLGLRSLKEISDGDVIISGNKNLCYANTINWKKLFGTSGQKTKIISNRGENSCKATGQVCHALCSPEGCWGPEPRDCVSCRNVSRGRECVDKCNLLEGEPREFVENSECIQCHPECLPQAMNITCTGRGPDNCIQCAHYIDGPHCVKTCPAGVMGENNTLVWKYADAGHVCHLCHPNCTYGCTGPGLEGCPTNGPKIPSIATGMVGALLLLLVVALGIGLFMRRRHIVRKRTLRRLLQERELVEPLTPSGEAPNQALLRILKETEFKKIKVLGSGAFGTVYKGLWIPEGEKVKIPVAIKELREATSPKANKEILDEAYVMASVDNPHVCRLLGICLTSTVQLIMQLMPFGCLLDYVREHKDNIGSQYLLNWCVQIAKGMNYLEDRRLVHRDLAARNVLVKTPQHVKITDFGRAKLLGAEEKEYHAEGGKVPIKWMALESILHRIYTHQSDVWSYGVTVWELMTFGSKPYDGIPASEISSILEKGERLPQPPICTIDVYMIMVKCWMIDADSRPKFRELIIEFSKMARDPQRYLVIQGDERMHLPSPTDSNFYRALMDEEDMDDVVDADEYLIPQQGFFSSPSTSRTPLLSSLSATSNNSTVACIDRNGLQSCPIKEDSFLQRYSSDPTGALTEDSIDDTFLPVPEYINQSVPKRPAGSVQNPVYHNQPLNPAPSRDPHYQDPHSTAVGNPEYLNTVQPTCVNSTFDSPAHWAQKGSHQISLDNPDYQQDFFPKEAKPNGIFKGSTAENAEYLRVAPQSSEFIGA

Compound	inhibition [1]	inhibition [2]	inhibition [3]	inhibition [4]	Activity [5]	Activity [6]
CCOC(=O)CC/C(C(=O)/C=C/c1ccc(O)c(O)c1)=C(O)\C=C\c1ccc(O)c(O)c1	inactive	Active	Active	inactive		
CCOC(=O)CC/C(C(=O)/C=C/c1ccc(O)c(OC)c1)=C(O)\C=C\c1ccc(O)c(OC)c1	inactive	Active	Active	inactive		
COc1ccc(/C=C/C(=O)/C=C(O)/C=C/c2ccc(OC)c(OC)c2OC)c(OC)c1OC	Active	Active	Active	Active		
COc1cc(/C=C/C(=O)/C(CCC(=O)O)=C(O)/C=C/c2ccc(O)c(OC)c2)ccc1O	inactive	inactive	inactive	inactive		
COC(=O)COc1ccc(/C=C/C(=O)/C=C(O)/C=C/c2ccc(OCC(=O)OC)c(OC)c2)cc1OC	inactive	inactive	inactive	inactive		
COc1ccc(CCC(=O)CC(O)CCc2ccc(OC)c(OC)c2)cc1OC (stereo not given)	inactive	inactive	inactive	inactive		
COc1ccc(/C=C/C(=O)/C=C(O)/C=C/c2ccc(OC)c(OC)c2OC)cc1OC	Active	Active	Active	Active		
COc1cc(/C=C/C(=O)/C(C(C)=O)=C(O)/C=C/c2ccc(O)c(OC)c2)ccc1O	Active	Active	Active	Active		
CCOC(=O)/C=C/C(C(=O)/C=C/c1ccc(O)c(OC)c1)=C(O)\C=C\c1ccc(O)c(OC)c1	inactive	inactive	inactive	inactive		
COc1cc(OC)c(OC)cc1/C=C/C(=O)/C=C(O)/C=C/c1cc(OC)c(OC)cc1OC	Active	Active	Active	Active		
O=C(O)CC/C(C(=O)/C=C/c1ccc(O)c(O)c1)=C(O)\C=C\c1ccc(O)c(O)c1	inactive	inactive	inactive	inactive		
COc1cc(F)c(/C=C/C(=O)/C=C(O)/C=C/c2cc(OC)c(OC)cc2F)cc1OC	Active	Active	Active	Active		
CCOC(=O)CC/C(C(=O)/C=C/c1ccc(OC)c(OC)c1)=C(O)\C=C\c1ccc(O)c(OC)c1	Active	Active	Active	Active		
COc1cc(/C=C/C(=O)/C=C(O)/C=C/c2ccc(OCC(=O)Nc3ccccc3)c(OC)c2)ccc1OCC(=O)Nc1ccccc1	inactive	inactive	inactive	inactive		
COc1cc(/C=C/C(=O)/C=C(O)/C=C/c2ccc(OCCCC(=O)O)c(OC)c2)ccc1OCCCC(=O)O	inactive	inactive	inactive	inactive		
CCOC(=O)CCCOc1ccc(/C=C/C(=O)/C=C(O)/C=C/c2ccc(OCCCC(=O)OCC)c(OC)c2)cc1OC	inactive	inactive	inactive	inactive		
COc1cc(/C=C/C(=O)/C=C(O)/C=C/c2ccc(OCC(=O)O)c(OC)c2)ccc1OCC(=O)O	inactive	inactive	inactive	inactive		
COc1cc(/C=C/C(=O)CC(=O)/C=C/c2ccc(O)c(OC)c2)ccc1O		Active		Active	Active	
CCOC(=O)CC/C(C(=O)/C=C/c1cc(O)c(OC)c(OC)c1)=C(O)\C=C\c1cc(O)c(OC)c(OC)c1	Active	inactive	Active			

Compound	inhibition [1]	inhibition [2]	inhibition [3]	inhibition [4]	Activity [5]	Activity [6]
CCOC(=O)CC/C(C(=O)/C=C/c1ccc(OCC(=O)OC)c(OC)c1)=C(O)\C=C\c1ccc(OCC(=O)OC)c(OC)c1	inactive	inactive	inactive	inactive		
CCOC(=O)CC/C(C(=O)/C=C/c1ccc(O)c(OC)c1)=C(O)\C=C\c1ccc(O)c(O)c1	Active	Active	Active	Active		
COc1ccc(/C=C/C(=O)/C=C(O)/C=C/c2ccc(OC)c(OC)c2)cc1O	Active	Active	Active	Active	Active	
COc1cc(/C=C/C(=O)/C=C(O)/C=C/c2cc(O)c(OC)c(OC)c2)cc(O)c1OC	inactive	inactive	inactive	inactive		
COc1cc(/C=C/C(O)=C/C(=O)/C=C/c2ccc(O)c(O)c2)ccc1O	Active	inactive	inactive	Active		
COc1cc(/C=C/C(O)=C/C(=O)/C=C/c2ccc(OC)c(OC)c2)ccc1O	Active	Active	Active	Active	Active	
CCOC(=O)CC/C(C(=O)/C=C/c1ccc(OC)c(OC)c1)=C(O)\C=C\c1ccc(OC)c(OC)c1	inactive	inactive	inactive	inactive		
COc1cc(/C=C/C(=O)/C(CCC(=O)O)=C(O)/C=C/c2ccc(O)c(O)c2)ccc1O	inactive	inactive	inactive	inactive		
CCOC(=O)CC/C(C(=O)/C=C/c1cc(OC)c(O)c(OC)c1)=C(O)\C=C\c1cc(OC)c(O)c(OC)c1	inactive	inactive	inactive	inactive		
CCOC(=O)/C=C/C(C(=O)/C=C/c1ccc(O)c(O)c1)=C(O)\C=C\c1ccc(O)c(OC)c1	inactive	inactive	inactive	inactive		
COc1cc(/C=C/C(=O)/C(CCC(=O)O)=C(O)/C=C/c2ccc(OCCCC(=O)O)c(OC)c2)ccc1OCCCC(=O)O	inactive	inactive	inactive	inactive		
O=C(/C=C(O)/C=C/c1ccc(O)c(O)c1)/C=C/c1ccc(O)c(O)c1	Active	Active	Active	inactive		<=80%
COc1cc(OC)c(OC)cc1/C=C/C(O)=C/C(=O)/C=C/c1ccc(OC)c(OC)c1	Active	Active	Active	Active		
COc1cc(/C=C/C(O)=C/C(=O)/C=C/c2ccc(O)cc2)ccc1O	inactive	inactive	inactive	inactive		
CCOC(=O)/C=C/C(C(=O)/C=C/c1ccc(OC)c(OC)c1)=C(O)\C=C\c1ccc(OC)c(OC)c1	inactive	inactive	inactive	inactive		
COc1ccc(/C=C/C(=O)/C(C)=C(O)/C=C/c2ccc(OC)c(OC)c2)cc1OC	Active	Active	Active	Active		
COc1ccc(/C=C/C(=O)/C=C(O)/C=C/c2ccc(OC)c(OC)c2)cc1OC	Active	Active	Active	Active	Active	
CCOC(=O)CCCOc1ccc(/C=C/C(=O)/C(CCC(=O)OCC)=C(O)/C=C/c2ccc(OCCCC(=O)OCC)c(OC)c2)cc1OC	inactive	inactive	inactive	inactive		
